For one data set, the target named is DENV2 NS2B-NS3pro (Dengue virus type 2, UniProt P14340). The data set can be described thus: In vitro protease assay. It is filed as biochemical.
The test system of a further data set is DENV2. The data set can be described thus: Plaque assay of DENV2 infectivity. The format is cell-based. Particulars: Dengue virus, DENV2, read-out: EC50 (PFU).
The subject of data set [1] is oleic acid-induced LD in DENV2 infected BHK-21 cells. The data set can be described thus: Oil Red O staining of lipid droplets. The format is cell-based. Particulars: 0.1 mM oleic acid-BSA, 5 μM, 24 h, absorbance at 405 nm. In outline:
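BHK-21 cells in MEM with 10% FBS were infected with DENV2 at MOI 1 for 1 h. They were then incubated for 24 h in MEM with 0.1 mM oleic acid-BSA plus test compound (5 μM in imaged wells), with 1% DMSO as negative control. Cells were PBS-washed, fixed in 4% paraformaldehyde for 10 min, and stained with ORO and DAPI. Dye was extracted in 100% isopropanol and read at A405. Duplicates were averaged.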

Another data set concerns DENV2 replicon. The data set can be described thus: microbe, parasite or virus in culture. The format is cell-based. Particulars: Dengue virus, DENV2, BHK-21, 24 h, read-out: EC50 (replicon). In general terms: In antiviral work, replicon cells carry a viral genome segment that copies itself.
Data set [2] in a line: Cell-based cytotoxicity assay. The arrangement: species or system Baby Hamster. Particulars: hamster.
The subject of a further data set is actin. The settings on record: read-out: IC50 of inhibition of actin polymerization; ref Dhar et al., 2015; cited from earlier work.
The next data set has as its system BHK-21 cells. The data set can be described thus: Cell-based cytotoxicity assay. The arrangement: species or system Baby Hamster.
The mark [3] stands for this setting: read-out: IC50 (protease activity), mean ± SD of two replicates, 25 nM DENV2 protease, 25 μM substrate Bz-Nle-Lys-Arg-Arg-AMC, 30 min, inhibitor concentrations 1.56-200 μM.

Where two headings read alike, the source gives them in different places.

Sequence of DENV2 NS2B-NS3pro (P14340 1476-1653): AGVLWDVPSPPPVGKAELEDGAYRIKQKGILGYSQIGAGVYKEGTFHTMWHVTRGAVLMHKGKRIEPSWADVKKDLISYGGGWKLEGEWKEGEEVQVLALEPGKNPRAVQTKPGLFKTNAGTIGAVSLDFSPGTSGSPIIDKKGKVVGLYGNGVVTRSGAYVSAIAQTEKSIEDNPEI
Sequence of DENV2 NS2B-NS3pro (P14340 1398-1437): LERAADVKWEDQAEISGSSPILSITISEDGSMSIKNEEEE

By IC50 is commonly meant the point on the concentration scale where inhibition reaches its midpoint. A word on the EC50: it is the concentration needed to bring the measured effect to its halfway point. As usually defined, the CC50 is the concentration giving 50% cytotoxicity. Higher therefore signals lower toxicity to the cells. Take `COc1cc(C=CC(=O)CC(=O)C=Cc2ccc(O)c(OC)c2)ccc1O` [CC1, 1,7-bis(4-hydroxy-3-methoxyphenyl)-1,6-heptadiene-3,5-dione, reference compound]: the IC50 on DENV2 NS2B-NS3pro was 66 ± 13.1 µM; in the data set on actin, 16 µM. Also, the values for the EC50 with DENV2 and in the data set with DENV2 replicon were 14 ± 4.62 µM and 13.9 ± 2.08 µM, respectively. The “oleic acid-induced lipid droplets (LD), Oil Red O” value in data set [1] is listed as “affected LD levels”. For the same compound, it took 49 ± 8.24 µM to reach half-maximal cytotoxicity in data set [2] (BHK-21 cells) (CC50 at 24 h).

`O=C(/C=C/c1ccc(O)cc1)CC(=O)/C=C/c1ccc(O)cc1` [CC2, Bisdemethoxycurcumin] returned an IC50 against DENV2 NS2B-NS3pro of 36.2 ± 9.67 µM. Moreover, the EC50 with DENV2 was determined as 6.49 ± 0.22 µM; in the data set on DENV2 replicon, 26.4 ± 3.67 µM. Also, the CC50 at 24 h in data set [2] was determined as 43.4 ± 5.19 µM.

Regarding `COc1cc(/C=C2\CC/C(=C\c3ccc(O)c(OC)c3)C2=O)ccc1O` [CC4], at DENV2 NS2B-NS3pro (setting [3]), the IC50 is 43.9 ± 10.1 µM.

Turning to `COc1cc(C=C2CCCC(=Cc3ccc(O)c(OC)c3)C2=O)ccc1O` [CC5], the IC50 on DENV2 NS2B-NS3pro (setting [3]) was determined as 61 ± 8.7 µM. For the same compound, it took 25.5 ± 2.64 µM to reach half-maximal cytotoxicity in the data set with BHK-21 cells (CC50).

Values taken from paper PMC6541004 (Antiviral research, 2018).
